Test [1] in a line: reduced viability of SK-BR-3 breast cancer cells – cell-based, 24 h, human, pilot screen (AID 572;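 active = viability at or below 10% of carrier control in both of two separate runs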;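 also: compound exposure lasted between 18 and 24 h rather than exactly 24 h; 100% = carrier-treated control wells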). The following applies: SK-BR-3 viability, CellTiter-Glo luminescence, at 10 µM, stronger effect = lower value.
The nature of test [2]: HUVEC growth inhibition – cell-based, human, primary screen (AID 575).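 Also: 100% = median of untreated cell wells with 0.1% DMSO on each plate.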 The conditions noted are these: HUVEC proliferation, CellTiter-Glo luminescence, 72 h; at 10 µM; stronger effect = lower value. The gist of the method:
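Test system: primary human umbilical vein endothelial cells; medium: endothelial basal medium with 2% FBS plus growth supplements; dosing: 10 µM compound only; times: 72 h treatment at 37 °C; signal: CTG luminescence; read-out: % viability relative to median vehicle-well signal on each plate; control set: vehicle and MePR control wells; plate: 384-well, collagen-coated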

A short description of test [3]: H69AR cell proliferation blockers – human, duplicate replicates, primary screen (AID 580;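 active = viability at or under a set limit in both replicates, limit being median viability minus 3 SD, cut at about 48% in these data, passing the limit was not always enough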;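 also: 100% = mean luminescence of untreated wells and 0% = no signal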). The following applies: H69AR lung tumor cells viability, ATP luminescence, 72 h; at 10 µM; stronger effect = lower value.
Test [4] can be described thus: MRP1 drug-resistance reversers in H69AR cells – cell-based, doxorubicin co-treatment, pilot screen (AID 601;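 active = viability loss from added drug above about 55%, and viability with drug at most 40%, in both replicates, limit read from the data, passing the limit was not always enough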). The conditions noted are these: CellTiter-Glo, 72 h, at 10 µM; for differential viability (reversal): stronger effect = higher value.
Test [5] in a line: yeast transport mutant growth inhibition pilot in 384-well plates, post-Golgi transport modulator project (AID 636; in the data active = inhibition above about 31%). The conditions noted are these: absorbance 615 nm, about 18 h, stronger effect = higher value.
Test [6] in a line: growth suppression of yeast trafficking mutant, preliminary HTS, modulators of trafficking downstream of Golgi apparatus project, 1536-format plate, OD 615 nm (AID 637; in the data active = inhibition above about 30%). The conditions noted are these: yeast transport mutant growth, absorbance 615 nm, 18 h; stronger effect = higher value.
[7] abbreviates: H69AR cells + 2 uM doxorubicin, measured here: viability with 2 uM doxorubicin, stronger effect = lower value.
Setting [8] is: H69AR cells, compound alone cytotoxicity.

SMILES strings stand for the structures. Active and inactive are the calls of the source.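 The calls were made as follows, unless noted: active = viability at or below 30% in both replicate assays; inconclusive = viability at or below 30% in just one of the two assays; inactive = the rest.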

On to `C#CCSc1nc(-c2cccs2)ccc1C#N`, for which the viability in test [1] is 91% (inactive); in test [2], 95.1% (inactive); in test [3], 71.4% (inactive); in test [4] (setting [7]), 93.9%; in test [4] (setting [8]), 71.4%. In addition, the differential viability (reversal) in test [4] (H69AR cells + 2 uM doxorubicin) was -22.5% (inactive). Also, the inhibition was -0.96% (inactive) in test [5] and 21.8% (inactive) in test [6].

With `COc1ccc(-c2cc3ccc(OCc4nn[nH]n4)cc3oc2=O)cc1`, the viability in test [1] was 104% (inactive); in test [2], 99.2% (inactive); in test [3], 102% (inactive); in test [4] (setting [7]), 87.5%; in test [4] (setting [8]), 102%. For the same compound, the differential viability (reversal) in test [4] (H69AR cells + 2 uM doxorubicin) was 14.1% (inactive). For the same compound, the inhibition is -6.58% (inactive) in test [5] and 1.29% (inactive) in test [6].

As for `CCCN(CCC)S(=O)(=O)c1ccc(C(=O)O)cc1`, the viability in test [1] was 99% (inactive); in test [2], 96.2% (inactive); in test [3], 97.2% (inactive); in test [4] (setting [7]), 87.1%; in test [4] (setting [8]), 97.2%. For the same compound, in test [4] (H69AR cells + 2 uM doxorubicin), the differential viability (reversal) is 10.1% (inactive). The inhibition was -0.52% (inactive) in test [5] and -1.5% (inactive) in test [6].

Regarding `CCCCNC(=O)c1nnn(-c2ccccc2)c1N`, the viability is 88% (inactive) in test [1]; 113% (inactive) in test [2]; 92.2% (inactive) in test [3]; 92.8% in test [4] (setting [7]); 92.2% in test [4] (setting [8]). The differential viability (reversal) in test [4] (H69AR cells + 2 uM doxorubicin) was -0.63% (inactive). Moreover, the inhibition in test [5] is 4.03% (inactive); in test [6], 2.3% (inactive).

Consider `O=C(O)c1cc(-c2ccccc2)nc2ccccc12`, for which the viability in test [1] was 91% (inactive); in test [2], 92.7% (inactive); in test [3], 76.7% (inactive); in test [4] (setting [7]), 74.6%; in test [4] (setting [8]), 76.7%. In test [4] (H69AR cells + 2 uM doxorubicin), the differential viability (reversal) was 2.04% (inactive). The inhibition in test [5] was 2.99% (inactive); in test [6], 4.83% (inactive).

As to `CN(CC(=O)Nc1ccc(F)c(Cl)c1)S(=O)(=O)c1cccc2nsnc12`, the viability in test [1] is 99% (inactive); in test [2] it was 74.3% (inactive); in test [3] it was 90.1% (inactive); in test [4] (setting [7]), 81.8%; in test [4] (setting [8]), 90.1%. Moreover, in test [4] (H69AR cells + 2 uM doxorubicin), the differential viability (reversal) is 8.32% (inactive). For the same compound, the inhibition is -2.3% (inactive) in test [5] and -1.09% (inactive) in test [6].

`CC(=O)NCCCCCCNC(C)=O`: the viability in test [1] was 125% (inactive); in test [2], 100% (inactive); in test [3], 94.5% (inactive); in test [4] (setting [7]), 88.9%; in test [4] (setting [8]) it was 94.5%. Further, the differential viability (reversal) in test [4] (H69AR cells + 2 uM doxorubicin) was 5.61% (inactive). In addition, the inhibition was 4.94% (inactive) in test [5] and -1.17% (inactive) in test [6].

Take `COc1ccc(CCN(C)CCCC(C#N)(c2cc(OC)c(OC)c(OC)c2)C(C)C)cc1OC` (stereo unspecified): the viability in test [1] was 85% (inactive); in test [2], 64.6% (inactive); in test [3], 95.6% (inactive); in test [4] (setting [7]) it was 101%; in test [4] (setting [8]), 95.6%. For the same compound, in test [4] (H69AR cells + 2 uM doxorubicin), the differential viability (reversal) was -5.51% (inactive). The results for the inhibition in test [5] and in test [6] were 5.71% (inactive) and -1.17% (inactive), respectively.

Regarding `CCc1ccccc1N1C(=O)C2CC(C)=C(C)CC2C1=O` (stereo unspecified), the viability in test [1] is 89% (inactive); in test [2] it was 104% (inactive); in test [3], 103% (inactive); in test [4] (setting [7]) it was 84.7%; in test [4] (setting [8]), 103%. Moreover, in test [4] (H69AR cells + 2 uM doxorubicin), the differential viability (reversal) is 18% (inactive). Besides, the inhibition in test [5] was -5.73% (inactive); in test [6], 0% (inactive).

Regarding `CCOC(=O)c1c(NC(=O)Cn2c(=O)oc3ccccc32)oc(C)c1C(C)=O`, the viability is 81% (inactive) in test [1]; 99.3% (inactive) in test [2]; 101% (inactive) in test [3]; 95.1% in test [4] (setting [7]); 101% in test [4] (setting [8]). Also, the differential viability (reversal) in test [4] (H69AR cells + 2 uM doxorubicin) was 5.86% (inactive). In addition, the inhibition is -1.23% (inactive) in test [5] and -4.52% (inactive) in test [6].

For `O=C(Nc1cccnc1)c1cc2c(ccc3ccccc32)o1`, the viability in test [1] is 96% (inactive); in test [2], 97.3% (inactive); in test [3] it was 84.9% (inactive); in test [4] (setting [7]), 84.5%; in test [4] (setting [8]) it was 84.9%. Further, the differential viability (reversal) in test [4] (H69AR cells + 2 uM doxorubicin) was 0.36% (inactive). For the same compound, the inhibition in test [5] was -0.13% (inactive); in test [6], -3.45% (inactive).

`CC(=O)c1c(O)cc(C)n(Nc2nc(C)cc(C)n2)c1=O`: the viability in test [1] was 91% (inactive); in test [2] it was 84.6% (inactive); in test [3] it was 71.9% (inactive); in test [4] (setting [7]), 100%; in test [4] (setting [8]), 71.9%. Further, the differential viability (reversal) in test [4] (H69AR cells + 2 uM doxorubicin) was -28.5% (inactive). The results for the inhibition in test [5] and in test [6] were -4.05% (inactive) and -0.73% (inactive), respectively.

Values taken from PubChem BioAssay.
